From publication PMC3788622 (Journal of Medicinal Chemistry, 2013)
“Also recorded” adds a separate entry of the source. Blank lines part the entries; values can stand above or below the molecule they belong to.

Experiments:
RPB1 = RPB1 protein ELISA; type: cell-based; conditions: LNCaP cells
Summary of the method: (§1)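 LNCaP cells were treated with 10 μM test compound for 72 h. Controls were DMSO vehicle and 1 μM doxorubicin for 24 h. RPB1 was measured with an RPB1-specific ELISA kit and total p53 with a pan-p53 ELISA kit, each following the kit instructions, in biological triplicates.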

male C57BL/6J mice [1] = assay: Hematological analysis of wild-type mice after six injections; type: in vivo, mouse; conditions: six injections sc 1 mg/kg, before treatment vs at sacrifice
Summary of the method: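 Five healthy male C57BL/6J mice were bled retro-orbitally into K2EDTA tubes for baseline haematology and allowed 1 week to recover. They then received test compound 1 mg/kg sc in 20% DMSO/normal saline every 3 days for six injections. They were bled again 2 days after the final injection and euthanised. Serum and haematology samples were prepared separately; serum ALT, AST, total bilirubin, BUN and creatinine were measured. Data are the mean of five animals ± std.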

male C57BL/6J mice [2] = assay: Histopathology after single subcutaneous injection; type: in vivo, mouse; conditions: for Organ toxicity by histopathology, overall: single sc dose, any dose level tested (1, 3, 10 mg/kg)
Summary of the method: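 After the single sc dose (1, 3 or 10 mg/kg, 25% DMSO/saline, 9-day observation), two representative mice per group were fixed in 10% formalin. A veterinary pathologist examined cecum, duodenum, heart, ileum, kidney, liver, lung, pancreas, spleen and stomach, blinded to animal identity.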

male C57BL/6J mice [3] = assay: Serum markers of liver and kidney damage after multiple subcutaneous injections; type: in vivo, mouse; conditions: 1 mg/kg sc every 3 days, three injections
Summary of the method: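 Male C57BL/6J mice, 8 weeks old, were dosed in groups of three with 1 mg/kg sc every 3 days for three injections and sacrificed 2 days after the last. Weight was recorded on injection days and at the end point. Retro-orbital blood was spun at 6000 rpm for 5 min. Serum ALT, AST, total bilirubin, BUN and creatinine were assayed blinded.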

male C57BL/6J mice [4] = assay: Histopathology after multiple subcutaneous injections; type: in vivo, mouse
LNCaP cells = assay: Alkaline comet assay; type: cell-based; conditions: 10 μM, 48 h
Summary of the method: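 LNCaP cells were seeded at 100 000 per well and left to adhere 36–48 h. They were then exposed to 10 μM test compound for 48 h, with 5 μM doxorubicin for 4 h as the comparator. DNA damage was assessed with a commercial comet kit after gentle harvest in PBS. Slides were imaged by confocal microscopy at 10×, and more than 100 comets were scored per condition as percentage of DNA in the tail.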

p21, IGFBP3, and GADD45A = assay: Quantitative RT-PCR of p53 responsive genes; type: cell-based; conditions: LNCaP cells, 1, 3, 10 μM, 72 h
Summary of the method: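 LNCaP cells were seeded at 50 000 per well, left to adhere 36–48 h, and treated with 1, 3 or 10 μM test compound for 72 h. Total RNA was extracted on columns and reverse transcribed. p21, IGFBP3 and GADD45A were quantified by SYBR Green real-time PCR relative to β-glucuronidase, in biological replicates.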

male C57BL/6J mice [5] = assay: Serum markers of liver and kidney damage after single subcutaneous injection; type: in vivo, mouse; conditions: single sc dose 1, 3, 10 mg/kg; dose stated in the value
Summary of the method: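 All mice from the single sc dose groups (1, 3, 10 mg/kg in 25% DMSO/saline, n = 4, 9-day observation) were bled retro-orbitally. Serum was obtained by centrifugation at 6000 rpm for 5 min. ALT, AST, total bilirubin, BUN and creatinine were measured externally, blinded to animal identity.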

p53 = p53 protein ELISA; type: cell-based; conditions: LNCaP cells
Summary of the method: as §1

[6] = Liver microsomal stability; type: in vitro ADME; conditions: 1 mg/mL mouse liver microsomes, 37 °C, 60 min, with and without NADPH
Summary of the method: (§2)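 Test compound was incubated with 1 mg/mL human or mouse liver microsomes at 37 °C in 100 mM KH2PO4, 3 mM MgCl2, pH 7.4, with or without 2 mM NADPH. After 60 min, ice-cold methanol was added, samples sat on ice for 10 min or more, then were diluted with water and centrifuged. Analysis was by LC/MS/MS as percent remaining versus time zero, in duplicate.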

male C57BL/6J mice [7] = assay: Escalating single dose subcutaneous injections: animal weight and behavior; type: in vivo, mouse; conditions: for Weight loss: single sc injection at 1, 3, and 10 mg/kg, observed 9 days
Summary of the method: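 Male C57BL/6J mice, 8 weeks old, were acclimatised 3 days after arrival. Groups of four received one sc dose of 1, 3 or 10 mg/kg in up to 200 μL 25% DMSO/saline. Doses were set by UV/vis using ε 69 500 M–1·cm–1 near 315 nm. Mice were weighed daily for 9 days, then sacrificed. Humane end point was visible duress or weight loss over 15% of starting weight.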

[8] = Liver microsomal stability; type: in vitro ADME; conditions: 1 mg/mL human liver microsomes, 37 °C, 60 min, with and without NADPH
Summary of the method: as §2

[9] = tested on: liver tissue of male C57BL/6J mice; assay: Liver uptake of fluorescein-polyamide conjugates; type: in vivo, mouse; conditions: 50 nmol (∼3 mg/kg), sacrificed 24 h later
[10] = Serum levels after subcutaneous injection; type: in vivo, mouse; conditions: male C57BL/6J mice, 10 mg/kg sc
[11] = 1 mg/kg sc every 3 days, three injections
[12] = single sc dose 3 mg/kg, 3 mg/kg

SMILES: CC(=O)N[C@H](CCNC(=O)c1cc(NC(=O)c2cc(NC(=O)c3cc(NC(=O)c4nccn4C)cn3C)cn2C)cn1C)C(=O)Nc1cn(C)c(C(=O)Nc2cc(C(=O)Nc3cc(C(=O)Nc4cc(C(=O)NCCCN(C)CCCNC(=O)c5cccc(C(=O)O)c5)n(C)c4)n(C)c3)n(C)c2)n1 [Polyamide 3, ImPyPyPy-2-(R)^AcHNγ-ImPyPyPy∼NHMe∼IPA]
RPB1 protein level (RPB1; 10 μM, 72 h): reduced RPB1 levels | Hematologic changes (in words) (male C57BL/6J mice [1]): No significant hematologic changes | Organ toxicity by histopathology, overall (male C57BL/6J mice [2]): no detectable toxicity | Alteration of liver and kidney serum markers (in words) (male C57BL/6J mice [3]): no histopathologic lesions consistent with toxicity or alterations in liver and kidney serum markers | Histopathologic lesions, overall (male C57BL/6J mice [4]; [11]): no histopathologic lesions consistent with toxicity | DNA damage (genomic fragmentation) by comet assay (LNCaP cells): no increase in genomic fragmentation; also recorded: did not result in increased DNA damage | Transcripts of p53 responsive genes p21, IGFBP3, and GADD45A (p21, IGFBP3, and GADD45A): induced by 3 in a dose-dependent fashion; also recorded: increased | Elevation of serum markers of liver and kidney damage (in words) (male C57BL/6J mice [5]): no elevation of these markers at the dose levels tested | Cellular level of p53 protein (p53; 10 μM, 72 h): increased

SMILES: CC(=O)N[C@@H](CNC(=O)c1cc(NC(=O)c2cc(NC(=O)c3cc(NC(=O)c4nccn4C)cn3C)cn2C)cn1C)CC(=O)Nc1cn(C)c(C(=O)Nc2cc(C(=O)Nc3cc(C(=O)Nc4cc(C(=O)NCCCN(C)CCCNC(=O)c5cccc(C(=O)O)c5)n(C)c4)n(C)c3)n(C)c2)n1 [Polyamide 4, ImPyPyPy-3-(R)^AcHNγ-ImPyPyPy∼NHMe∼IPA]
Percent intact after 1 h incubation [6]: less than 5% | Behavior and appearance (male C57BL/6J mice [7]; single sc injection, 3 mg/kg): hunched posture, loss of mobility, and acute morbidity | Behavior and appearance (male C57BL/6J mice [7]; single sc injection, 10 mg/kg): hunched posture, loss of mobility, and acute morbidity | Dose tolerated (only tolerated at) (male C57BL/6J mice [7]; single sc injection, 1, 3, 10 mg/kg tested): 1 mg/kg | Kidney lesions by histopathology (in words) (male C57BL/6J mice [2]; single sc dose 1 mg/kg): Milder tubular regeneration and karyomegaly | Liver lesions by histopathology (in words) (male C57BL/6J mice [2]; single sc dose 1 mg/kg): Mild hepatocellular necrosis and apoptosis | Spleen lesions by histopathology (in words) (male C57BL/6J mice [2]; single sc dose 3 mg/kg): Mild lymphoid apoptosis in the white pulp of the spleen | Kidney lesions by histopathology (in words) (male C57BL/6J mice [2]; [12]): Moderate atypical tubular regeneration (karyomegaly, tubular attenuation, mitotic figures) and/or tubular epithelial necrosis and apoptosis | Liver lesions by histopathology (in words) (male C57BL/6J mice [2]; [12]): multifocal bridging hepatocellular necrosis and apoptosis | Kidney lesions by histopathology (in words) (male C57BL/6J mice [2]; single sc dose 10 mg/kg): Moderate atypical tubular regeneration (karyomegaly, tubular attenuation, mitotic figures) and/or tubular epithelial necrosis and apoptosis | Liver lesions by histopathology (in words) (male C57BL/6J mice [2]; single sc dose 10 mg/kg): multifocal bridging hepatocellular necrosis and apoptosis | Spleen lesions by histopathology (in words) (male C57BL/6J mice [2]; single sc dose 10 mg/kg): Mild lymphoid apoptosis in the white pulp of the spleen | Percent intact after 1 h incubation [8]: less than 5% | Kidney lesions by histopathology (in words) (male C57BL/6J mice [4]; 1 mg/kg sc, two injections): hyaline droplet accumulation | Liver lesions by histopathology (in words) (male C57BL/6J mice [4]; 1 mg/kg sc, two injections): marked hepatocellular necrosis and apoptosis | Elevation of serum markers of liver and kidney damage (in words) (male C57BL/6J mice [5]): marked and severe elevations of AST, ALT, and total bilirubin at both 3 and 10 mg/kg; also recorded: significantly elevated creatinine and BUN at 10 mg/kg and elevated BUN at 3 mg/kg

SMILES: COc1cccc2c1C(=O)c1c(O)c3c(c(O)c1C2=O)C[C@@](O)(C(=O)CO)C[C@@H]3O[C@H]1C[C@H](N)[C@H](O)[C@H](C)O1 [doxorubicin, reference compound]
RPB1 protein level (RPB1; 1 μM, 24 h): decreases | Cellular level of p53 protein (p53; 1 μM, 24 h): increases

SMILES: CC(=O)N[C@@H](CNC(=O)c1cc(NC(=O)c2cc(NC(=O)c3cc(NC(=O)c4nccn4C)cn3C)cn2C)cn1C)CC(=O)Nc1cn(C)c(C(=O)Nc2cc(C(=O)Nc3cc(C(=O)Nc4cc(C(=O)NCCCN(C)CCCNC(=S)Nc5ccc(-c6c7ccc(=O)cc-7oc7cc(O)ccc67)c(C(=O)O)c5)n(C)c4)n(C)c3)n(C)c2)n1 [Polyamide 9]
Nuclear fluorescence in liver sections [9]: the most intense nuclear fluorescence in liver sections

SMILES: CC(=O)N[C@H](CCNC(=O)c1cc(NC(=O)c2cc(NC(=O)c3cc(NC(=O)c4nccn4C)cn3C)cn2C)cn1C)C(=O)Nc1cn(C)c(C(=O)Nc2cc(C(=O)Nc3cc(C(=O)Nc4cc(C(=O)NCCCN(C)CCCNC(=S)Nc5ccc(-c6c7ccc(=O)cc-7oc7cc(O)ccc67)c(C(=O)O)c5)n(C)c4)n(C)c3)n(C)c2)n1 [Polyamide 8]
Nuclear fluorescence in liver sections [9]: less nuclear fluorescence in liver sections than the other FITC–polyamide conjugates

Weight loss (male C57BL/6J mice [7]): significant weight loss only at 10 mg/kg
SMILES: CN(CCCNC(=O)c1cccc(C(=O)O)c1)CCCNC(=O)c1cc(NC(=O)c2cc(NC(=O)c3cc(NC(=O)c4nc(NC(=O)C[C@@H](N)CNC(=O)c5cc(NC(=O)c6cc(NC(=O)c7cc(NC(=O)c8nccn8C)cn7C)cn6C)cn5C)cn4C)cn3C)cn2C)cn1C [Polyamide 2, ImPyPyPy-3-(R)^H2Nγ-ImPyPyPy∼NHMe∼IPA]
Kidney lesions by histopathology (in words) (male C57BL/6J mice [2]; single sc dose 3 mg/kg): Moderate atypical tubular regeneration (karyomegaly, tubular attenuation, mitotic figures) and/or tubular epithelial necrosis and apoptosis | Liver lesions by histopathology (in words) (male C57BL/6J mice [2]; single sc dose 3 mg/kg): Mild hepatocellular necrosis and apoptosis | Liver lesions by histopathology (in words) (male C57BL/6J mice [2]; single sc dose 10 mg/kg): diffuse hepatocellular necrosis and apoptosis | Spleen lesions by histopathology (in words) (male C57BL/6J mice [2]; single sc dose 10 mg/kg): Mild lymphoid apoptosis in the white pulp of the spleen | Alteration of liver and kidney serum markers (in words) (male C57BL/6J mice [3]): elevated AST and ALT | Kidney lesions by histopathology (in words) (male C57BL/6J mice [4]; [11]): mild variable tubular attenuation, karyomegaly, and epithelial necrosis and apoptosis | Liver lesions by histopathology (in words) (male C57BL/6J mice [4]; [11]): mild multifocal hepatocellular necrosis and apoptosis | Elevation of serum markers of liver and kidney damage (in words) (male C57BL/6J mice [5]): severe elevation of AST, ALT, and total bilirubin at 10 mg/kg and to a lesser extent at 3 mg/kg; also recorded: elevated BUN at 10 mg/kg

SMILES: Cn1cc2cc1C(=O)NCCCC(=O)Nc1cn(C)c(n1)C(=O)Nc1cc(n(C)c1)C(=O)Nc1cc(n(C)c1)C(=O)Nc1cc(n(C)c1)C(=O)NCC[C@@H](N)C(=O)Nc1cn(C)c(n1)C(=O)Nc1cc(n(C)c1)C(=O)Nc1cc(n(C)c1)C(=O)N2 [Polyamide 5]
Weight loss (male C57BL/6J mice [7]): did not cause significant weight loss; also recorded: less effect on animal weight than 1 | Organ toxicity by histopathology, overall (male C57BL/6J mice [2]): did affect the kidney and liver | Serum bioavailability after subcutaneous injection [10]: bioavailable | Elevation of serum markers of liver and kidney damage (in words) (male C57BL/6J mice [5]): caused levels of ALT and AST to increase in a dose-dependent manner
